Experimental data reported in ChEMBL document CHEMBL1123921, “Quinolonecarboxylic acids. 2. Synthesis and antibacterial evaluation of 7-oxo-2,3-dihydro-7H-pyrido[1,2,3-de][1,4]benzothiazine-6-carboxylic acids” (J Med Chem, 1987).
Converted amounts (≈) assume the structure as drawn.

Experiments:
Assay type in all cases: functional
Staphylococcus aureus = assay: In vitro antibacterial activity against clinical isolates of Staphylococcus aureus 18773 (gram-positive) by agar dilution assay.
Method in brief: (§1)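 Agar dilution on Isosensitest agar; compound incorporated by twofold serial dilution. Overnight broth cultures delivered by multipoint inoculator at 10⁵ CFU per point. Plates read after 18 h at 37 °C. MIC taken as the lowest concentration giving complete growth inhibition.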

Morganella morganii = assay: In vitro antibacterial activity against clinical isolates of Proteus morganii 27 (gram negative) by agar dilution assay.; method in brief: as §1
Enterobacter cloacae = assay: In vitro antibacterial activity against clinical isolates of Enterobacter cloacae 041 (gram negative) by agar dilution assay.; method in brief: as §1
Escherichia coli = assay: In vitro antibacterial activity against clinical isolates of Escherichia coli 15 (gram negative) by agar dilution assay.; method in brief: as §1
Klebsiella pneumoniae = assay: In vitro antibacterial activity against clinical isolates of Klebsiella pneumoniae-4 (gram negative) by agar dilution assay.; method in brief: as §1
Pseudomonas aeruginosa = assay: In vitro antibacterial activity against clinical isolates of Pseudomonas aeruginosa 2437 (gram negative) by agar dilution assay.; method in brief: as §1

Structure (SMILES)	MIC (Staphylococcus aureus) [µg/mL]	MIC (Morganella morganii) [µg/mL]	MIC (Enterobacter cloacae) [µg/mL]	MIC (Escherichia coli) [µg/mL]	MIC (Klebsiella pneumoniae) [µg/mL]	MIC (Pseudomonas aeruginosa) [µg/mL]
CC1CN(c2c(F)cc3c(=O)c(C(=O)O)cn4c3c2SCC4)CC(C)N1 (centres undefined)	3.12 (≈ 8.27 µM)	25 (≈ 66.2 µM)	3.12 (≈ 8.27 µM)	6.25 (≈ 16.6 µM)	6.25 (≈ 16.6 µM)	100 (≈ 265 µM)
CCn1cc(C(=O)O)c(=O)c2cnc(N3CCNCC3)nc21 [PIPEMIDIC ACID]	3.12 (≈ 10.3 µM)	3.12 (≈ 10.3 µM)	0.78 (≈ 2.57 µM)	0.39 (≈ 1.29 µM)	0.78 (≈ 2.57 µM)	> 25
O=C(O)c1cn2c3c(c(Cl)c(N4CCCC4)cc3c1=O)SCC2	> 50	> 50	> 50	> 50	> 50	> 50
CC1COc2c(N3CCN(C)CC3)c(F)cc3c(=O)c(C(=O)O)cn1c23 (centres undefined) [OFLOXACIN]	0.19 (≈ 0.526 µM)	0.78 (≈ 2.16 µM)	0.19 (≈ 0.526 µM)	0.19 (≈ 0.526 µM)	0.39 (≈ 1.08 µM)	1.56 (≈ 4.32 µM)
O=C(O)c1cn2c3c(c(N4CCCC4)c(F)cc3c1=O)S(=O)(=O)CC2	3.12 (≈ 8.52 µM)	> 50	25 (≈ 68.2 µM)	3.12 (≈ 8.52 µM)	25 (≈ 68.2 µM)	> 50
O=C(O)c1cn2c3c(cc(F)cc3c1=O)SCC2	6.25 (≈ 23.6 µM)	3.12 (≈ 11.8 µM)	6.25 (≈ 23.6 µM)	0.78 (≈ 2.94 µM)	3.12 (≈ 11.8 µM)	50 (≈ 188 µM)
O=C(O)c1cn2c3c(c(N4CCCC4)c(F)cc3c1=O)[S+]([O-])CC2 (centres undefined)	12.5 (≈ 35.7 µM)	> 50	50 (≈ 143 µM)	12.5 (≈ 35.7 µM)	25 (≈ 71.4 µM)	> 50
O=C(O)c1cn2c3c(cc(F)c(N4CCNCC4)c3c1=O)SCC2	> 100	> 100	> 100	> 100	> 100	> 100
O=C(O)c1cn2c3c(c(Cl)c(F)cc3c1=O)SCC2	0.39 (≈ 1.3 µM)	6.25 (≈ 20.9 µM)	0.39 (≈ 1.3 µM)	0.39 (≈ 1.3 µM)	0.78 (≈ 2.6 µM)	> 25
O=C(O)c1cn2c3c(cc(F)c(N4CCCC4)c3c1=O)SCC2	> 100	–	–	> 100	> 100	–
O=C(O)c1cn2c3c(c(N4CCCC4)c(F)cc3c1=O)SCC2	< 0.39	3.12 (≈ 9.33 µM)	1.56 (≈ 4.67 µM)	1.56 (≈ 4.67 µM)	1.56 (≈ 4.67 µM)	3.12 (≈ 9.33 µM)
O=C(O)c1cn2c3c(c(Cl)c(N4CCOCC4)cc3c1=O)SCC2	> 50	> 50	> 50	6.25 (≈ 17 µM)	> 50	6.25 (≈ 17 µM)
O=C(O)c1cn2c3c(c(N4CCNCC4)c(F)cc3c1=O)SCC2	0.78 (≈ 2.23 µM)	1.56 (≈ 4.46 µM)	< 0.39	0.39 (≈ 1.12 µM)	< 0.39	12.5 (≈ 35.8 µM)
O=C(O)c1cn2c3c(cc(F)c(Cl)c3c1=O)SCC2	> 50	> 50	> 50	> 50	> 50	> 50
O=C(O)c1cn2c3c(c(N4CCN(C(=O)C(F)(F)F)CC4)c(F)cc3c1=O)SCC2	1.56 (≈ 3.5 µM)	1.56 (≈ 3.5 µM)	< 0.39	< 0.39	< 0.39	12.5 (≈ 28.1 µM)
O=C(O)c1cn2c3c(c(N4CCN(CC(F)(F)F)CC4)c(F)cc3c1=O)SCC2	0.39 (≈ 0.904 µM)	> 50	> 50	> 50	> 50	> 50
O=C(O)c1cn2c3c(cc(N4CCN(CCO)CC4)cc3c1=O)SCC2	100 (≈ 266 µM)	> 50	–	100 (≈ 266 µM)	–	> 100
O=C(O)c1cn2c3c(cc(N4CCCC4)cc3c1=O)SCC2	50 (≈ 158 µM)	–	–	50 (≈ 158 µM)	–	100 (≈ 316 µM)
O=C(O)c1cn2c3c(cc(F)cc3c1=O)S(=O)(=O)CC2	> 50	–	–	100 (≈ 336 µM)	–	> 50

Structure (SMILES)	MIC (Staphylococcus aureus) [µg/mL]	MIC (Morganella morganii) [µg/mL]	MIC (Enterobacter cloacae) [µg/mL]	MIC (Escherichia coli) [µg/mL]	MIC (Klebsiella pneumoniae) [µg/mL]	MIC (Pseudomonas aeruginosa) [µg/mL]
CN1CCN(c2cc3c(=O)c(C(=O)O)cn4c3c(c2Cl)SCC4)CC1	> 50	> 50	> 50	> 50	> 50	6.25 (≈ 16.5 µM)
O=C(O)c1cn2c3c(c(Cl)c(F)cc3c1=O)S(=O)(=O)CC2	–	–	–	> 50	–	–
O=C(O)c1cn2c3c(c(Cl)c(N4CCNCC4)cc3c1=O)SCC2	> 50	> 50	> 50	> 50	> 50	> 50
O=C(O)c1cn2c3c(cc(N4CCOCC4)cc3c1=O)SCC2	> 50	> 50	> 50	> 50	> 50	6.25 (≈ 18.8 µM)
O=C(O)c1cn2c3c(cc(N4CCN(Cc5ccccc5)CC4)cc3c1=O)SCC2	50 (≈ 119 µM)	> 50	–	50 (≈ 119 µM)	–	> 50
O=C(O)c1cn2c3c(cc(N4CCNCC4)cc3c1=O)SCC2	> 50	50 (≈ 151 µM)	50 (≈ 151 µM)	> 50	50 (≈ 151 µM)	50 (≈ 151 µM)
O=C(O)c1cn2c3c(c(Cl)c(F)cc3c1=O)[S+]([O-])CC2 (centres undefined)	> 100	> 100	> 100	> 100	> 100	> 100
O=C(O)c1cn2c3c(cccc3c1=O)SCC2	25 (≈ 101 µM)	12.5 (≈ 50.6 µM)	25 (≈ 101 µM)	6.25 (≈ 25.3 µM)	25 (≈ 101 µM)	50 (≈ 202 µM)
O=C(O)c1cn2c3c(ccc(C(F)(F)F)c3c1=O)SCC2	> 50	> 50	> 50	> 50	> 50	100 (≈ 317 µM)
O=C(O)c1cn2c3c(c(Cl)c(Cl)cc3c1=O)SCC2	0.78 (≈ 2.47 µM)	1.56 (≈ 4.93 µM)	> 50	> 50	12.5 (≈ 39.5 µM)	> 50
CCOC(=O)N1CCN(c2c(F)cc3c(=O)c(C(=O)O)cn4c3c2SCC4)CC1	0.39 (≈ 0.925 µM)	> 50	6.25 (≈ 14.8 µM)	6.25 (≈ 14.8 µM)	6.25 (≈ 14.8 µM)	> 50
CCn1cc(C(=O)O)c(=O)c2cc(F)c(N3CCNCC3)cc21 [NORFLOXACIN]	0.19 (≈ 0.595 µM)	0.78 (≈ 2.44 µM)	0.39 (≈ 1.22 µM)	0.19 (≈ 0.595 µM)	0.19 (≈ 0.595 µM)	1.56 (≈ 4.89 µM)
O=C(O)c1cn2c3c(c(N4CCSCC4)c(F)cc3c1=O)SCC2	0.78 (≈ 2.13 µM)	6.25 (≈ 17.1 µM)	1.56 (≈ 4.26 µM)	3.12 (≈ 8.51 µM)	1.56 (≈ 4.26 µM)	> 50
CN1CCN(c2cc3c4c(c2)c(=O)c(C(=O)O)cn4CCS3)CC1	100 (≈ 289 µM)	100 (≈ 289 µM)	–	100 (≈ 289 µM)	–	> 100
O=C(O)c1cn2c3c(cccc3c1=O)S(=O)(=O)CC2	> 100	> 100	> 100	100 (≈ 358 µM)	> 100	100 (≈ 358 µM)
O=C(O)c1cn2c3c(cc(N4CCCC4)c(Cl)c3c1=O)SCC2	100 (≈ 285 µM)	> 100	–	> 100	> 100	> 100
O=C(O)c1cn2c3c(cc(N4CCN(C(=O)C(F)(F)F)CC4)cc3c1=O)SCC2	50 (≈ 117 µM)	> 50	–	> 50	–	100 (≈ 234 µM)
O=C(O)c1cn2c3c(cc(Cl)cc3c1=O)SCC2	25 (≈ 88.7 µM)	6.25 (≈ 22.2 µM)	12.5 (≈ 44.4 µM)	3.12 (≈ 11.1 µM)	6.25 (≈ 22.2 µM)	> 100
